The test system of data set [1] is Rattus norvegicus. The experiment in a line: Antiinflammatory activity in Wistar rat assessed as inhibition of FCA-induced paw edema at 2.04 mg/kg, po administered on days 13 post FCA-challenge measured up to days 28 relative to control. It is filed as functional. Put shortly: (§1)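 Male Wistar rats (200–250 g), n = 6 per group. Complete Freund's adjuvant, 0.1 ml, injected sub-plantar into left hind paw on day 1. Oral dosing as 0.25% sodium CMC suspension, days 13–28. Body weight, joint diameter (digital vernier caliper) and paw volume (plethysmometer) recorded on days 0, 3, 7, 12, 15, 19, 21 and 28. Edema inhibition = 1 − (Vt/Vc) × 100, using mean relative paw-volume change versus arthritic controls. Mean ± SEM; two-way ANOVA with Bonferroni post test.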

Data set [2] relates to Rattus norvegicus. Put plainly: Antiarthritic activity against FCA-induced arthritis in Wistar rat assessed as reduction in joint diameter at 2.04 mg/kg, po administered from day 13 post FCA-challenge measured up to day 28 relative to control. Format: functional, organism-based. Details: dose 2.04 mg/kg. The gist of the method:
as §1

Data set [3] relates to Rattus norvegicus. The experiment in a line: Antiarthritic activity against FCA-induced arthritis in Wistar rat assessed as increase in body weight at 2.04 mg/kg, po administered from day 13 post FCA-challenge measured after 28 days relative to control. It is filed as functional, organism-based. Also on record: dose 2.04 mg/kg. The gist of the method:
as §1

The test system of data set [4] is Rattus norvegicus. Put plainly: Gastrointestinal toxicity against fasted Wistar rat assessed as ulcer index at 20.4 mg/kg, po (reference value: 1.78 +/- 0.6). Format: organism-based. Details: dose 20.4 mg/kg, route oral. The note with it: in vivo.
Data set [5] deals with Rattus norvegicus. Put plainly: Antiarthritic activity in Wistar rat assessed as inhibition of FCA-induced subcutaneous inflammation of tibio-torsal joint at 2.04 mg/kg, po administered on day 13 post FCA-challenge measured on day 28 by hematoxylin and eosin staining method relative to control. It is filed as functional, organism-based. Also on record: dose 2.04 mg/kg. Put shortly:
(§2)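 Male Wistar rats, arthritis induced by sub-plantar FCA and oral dosing on days 13–28. Animals sacrificed on day 28. Ankle joints fixed 24 h in 10% buffered formalin, decalcified in 5% formic acid, paraffin-embedded and sectioned at 5 μm. H&E-stained sections read by light microscopy for synovial hyperplasia, pannus, joint-space destruction, inflammatory cell infiltration and synovitis.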

The subject of data set [6] is Rattus norvegicus. Put plainly: Antiinflammatory activity in Wistar rat assessed as inhibition of FCA-induced paw edema at 6.8 mg/kg, po administered on days 13 post FCA-challenge measured up to days 28 relative to control. It is filed as functional. The gist of the method: as §1
Data set [7] concerns Rattus norvegicus. Put plainly: Antiarthritic activity against FCA-induced arthritis in Wistar rat assessed as reduction in joint diameter at 6.8 mg/kg, po administered from day 13 post FCA-challenge measured up to day 28 relative to control. It is filed as functional, organism-based. Also on record: dose 6.8 mg/kg. The gist of the method: as §1
In data set [8] the test system is Rattus norvegicus. Put plainly: Antiarthritic activity against FCA-induced arthritis in Wistar rat assessed as increase in body weight at 6.8 mg/kg, po administered from day 13 post FCA-challenge measured after 28 days relative to control. It is filed as functional, organism-based. Details: dose 6.8 mg/kg. Put shortly: as §1
Data set [9] can be described thus: Chemical stability in HCl buffer up to 3 hrs at pH 1.2. The note with it: pH 1.2, 3 h. It is filed as physicochemical. Put shortly: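 10 mg prodrug in 100 ml HCl buffer pH 1.2, held at 37 ± 1 °C with occasional stirring. 5 ml aliquots withdrawn over 0–180 min, each replaced with fresh buffer. Samples read directly by UV at 232 nm (intact prodrug) and 259 nm (released diacerein). Triplicate runs.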

Data set [10] is described as follows: Prodrug conversion in phosphate buffer assessed as diacerein released after 30 mins at pH 7.4. It is filed as physicochemical. The following applies: pH 7.4, 0.5 h. Put shortly: (§3)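 Same procedure in phosphate buffer pH 7.4 at 37 °C, followed over 4.5 h. UV read at 230 nm (prodrug remaining) and 258 nm (diacerein released). First-order rate constants taken from plots; mean K and SD from three readings, with half-life derived from these.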

Data set [11] in a line: n-octanol-phosphate buffer distribution coefficient, log P of the compound at pH 7.4. It is filed as physicochemical. Put shortly:
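Shake-flask partitioning between n-octanol and phosphate buffer pH 7.4, with UV spectrophotometric quantification.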

Data set [12] is described as follows: Half life in phosphate buffer at pH 7.4. Format: physicochemical. The gist of the method:
as §3

The nature of data set [13]: Half life in Wistar rat small intestine homogenate. It is filed as ADME, tissue-based. The gist of the method:
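Small intestine from an ether-anaesthetized male Wistar rat, homogenized with its contents and diluted to half with phosphate buffer pH 7.4. Prodrug stock 0.8 ml plus homogenate 0.2 ml, 37 °C for 4.5 h. Centrifuged and filtered, then UV read at 230 nm (prodrug) and 258 nm (diacerein) against phosphate buffer blank. First-order K averaged over three readings.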

The test system of data set [14] is Stomach. The experiment in a line: Metabolic stability in Wistar rat stomach homogenate over 4.5 hrs. It is filed as ADME, tissue-based. The note with it: tissue homogenate. Put shortly: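 Rat stomach homogenized with its contents and diluted to half with HCl buffer pH 1.2. Prodrug stock 100 μg/ml in HCl buffer; 0.8 ml stock plus 0.2 ml homogenate incubated at 37 °C. Samples centrifuged at 10,000 rpm, 4 °C, 10 min, then filtered. UV read at 232/259 nm against HCl buffer blank; quantified from calibration curves.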

Data set [15] deals with Rattus norvegicus. The experiment in a line: Gastrointestinal toxicity against fasted Wistar rat assessed as ulcer index at 68 mg/kg, po (reference value: 1.78 +/- 0.6). Format: organism-based. Also on record: dose 68 mg/kg, route oral. The following applies: in vivo.
Data set [16] has as its system Rattus norvegicus. The experiment in a line: Antiarthritic activity in Wistar rat assessed as inhibition of FCA-induced mononuclear cell infiltration in synovial tissue of tibio-torsal joint at 6.8 mg/kg, po administered on day 13 post FCA-challenge measured on day 28 by hematoxylin and eosin staining method relative to control. Format: functional, organism-based. Also on record: dose 6.8 mg/kg. The gist of the method: as §2

For data set [17], the system named is Rattus norvegicus. The experiment in a line: Antiarthritic activity in Wistar rat assessed as inhibition of FCA-induced inflammatory cell infiltration in subcutaneous tissue of tibio-torsal joint at 6.8 mg/kg, po administered on day 13 post FCA-challenge measured on day 28 by hematoxylin and eosin staining method relative to control. It is filed as functional, organism-based. Details: dose 6.8 mg/kg. Put shortly: as §2

The nature of data set [18]: Chemical stability in HCl buffer over 3 hrs at pH 1.2. The note with it: pH 1.2, 3 h.
The test system of data set [19] is Rattus norvegicus. Put plainly: Antiarthritic activity in Wistar rat assessed as inhibition of FCA-induced subcutaneous inflammation of tibio-torsal joint at 5 mg/kg, po administered on day 13 post FCA-challenge measured on day 28 by hematoxylin and eosin staining method relative to control. Also on record: dose 5 mg/kg. It is filed as functional, organism-based. The gist of the method:
as §2

The test system of data set [20] is Rattus norvegicus. The experiment in a line: Antiinflammatory activity in Wistar rat assessed as inhibition of FCA-induced paw edema at 5 mg/kg, po administered on days 13 post FCA-challenge measured up to days 28 relative to control. Format: functional. Put shortly:
as §1

Data set [21] relates to Rattus norvegicus. Put plainly: Antiarthritic activity against FCA-induced arthritis in Wistar rat assessed as reduction in joint diameter at 5 mg/kg, po administered from day 13 post FCA-challenge measured from day 15 to day 28 relative to control. Format: functional, organism-based. Also on record: dose 5 mg/kg. Put shortly: as §1
The subject of data set [22] is Rattus norvegicus. Put plainly: Antiarthritic activity against FCA-induced arthritis in Wistar rat assessed as increase in body weight at 5 mg/kg, po administered from day 13 post FCA-challenge measured after 28 days relative to control. It is filed as functional, organism-based. Details: dose 5 mg/kg. Put shortly:
as §1

The subject of data set [23] is Rattus norvegicus. Put plainly: Gastrointestinal toxicity against fasted Wistar rat assessed as ulcer index at 50 mg/kg, po (reference value: 1.78 +/- 0.6). Details: dose 50 mg/kg, route oral. Format: organism-based. The note with it: in vivo.

Calls of active or inactive are those of the source. The calls are words filed in the database; no cut-off is given here.

As for `Cc1ccc(C(C)C)c(O)c1` [THYMOL], in data set [1], the inhibition in vivo at 2.04 mg/kg came out at 9.1%. Moreover, the outcome in data set [2] was Active. In data set [3], the outcome was inactive. For the same compound, in data set [4], the UI was determined as 1.98. For the same compound, the inhibition entry in data set [5] was “inactive”.
Regarding `CC(=O)Oc1cccc2c1C(=O)c1c(OC(C)=O)cc(C(=O)Oc3cc(C)ccc3C(C)C)cc1C2=O`, in data set [6], the inhibition in vivo at 6.8 mg/kg was 78.9%. The outcome in data set [7] and in data set [8] was Active. Further, the Stability entry in data set [9], in data set [14] and in data set [18] was “Stable” each time. In data set [10], the Drug metabolism entry was “Active”. The compound further showed a log distribution coefficient (logD) in [11] of 0.565. In addition, the figures for the half-life in data set [12] and in [13] were 3.22 h and 2.8 h, respectively. Besides, the UI in [15] came to 4.17. In data set [16], the inhibition result is “inactive”. The inhibition result in data set [17] was “Active”.
For the compound `CC(=O)Oc1cccc2c1C(=O)c1c(OC(C)=O)cc(C(=O)O)cc1C2=O` [DIACEREIN], in data set [19], the inhibition entry was “inactive”. Moreover, the inhibition in vivo at 5 mg/kg in data set [20] is 56.9%. In addition, the result in [21] and in data set [22] was Active. This compound yielded a logD in data set [11] of 0.46. Also, the UI in [23] stood at 6.03.

In general, inhibition in vivo refers to how much of the control response was suppressed. The term logD denotes lipophilicity at a set pH, counting ionised and neutral species. High values mean a more lipophilic compound, low ones a more hydrophilic compound. For orientation: half-life means how long it takes for the measured level to halve. Read a high half-life as slow loss.

The values above are taken from ChEMBL document CHEMBL2311422, “Studies on synthesis, stability, release and pharmacodynamic profile of a novel diacerein-thymol prodrug” (Bioorg Med Chem Lett, 2013).
